The record followed here is ChEMBL document CHEMBL1139095, “Butyl 2-(4-[1.1'-biphenyl]-4-yl-1H-imidazol-2-yl)ethylcarbamate, a potent sodium channel blocker for the treatment of neuropathic pain” (Bioorg Med Chem Lett, 2007).

One may read the IC50 as the point on the concentration scale where inhibition reaches its midpoint. A low value points to greater potency.

Assay [1] is described as follows: Displacement of [3H]BTX from sodium channel in rat cerebral cortex synaptosomal membrane. The class given is tissue-based. (Loss of bound radioactivity is the signal in a displacement assay; it reports binding, not function.)
Assay [2] relates to SH-SY5Y. Kind of assay: Cytoprotection against vetratridine-induced cytotoxicity in human SH-SY5Y cells. The class given is functional, cell-based. In outline:
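SH-SY5Y neuroblastoma cells were seeded 24 h ahead and pre-incubated 20 min with compound. They were then exposed 3 h to veratridine plus 1 mM ouabain, and the medium was swapped for 10% alamar blue for 18–24 h. Absorbance was read at 570/620. Percent cell injury was calculated from blank-corrected OD. IC50 (concentration halving injury) was extrapolated from dose–response graphs; triplicate means, two experiments.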

Assay [3] relates to Rattus norvegicus. Briefly: Antihyperalgesic effect in carrageenan-induced rat hyperalgesia model at 30 mg/kg, ip. The assay is classed as functional, organism-based. Also on record: dose 30 mg/kg. In outline:
(§1)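 Compound or vehicle was given ip 30 min before paw withdrawal threshold was measured to mechanical stimulus (Randall–Selitto). Carrageenan model: inflamed versus contralateral paw. CCI model: injured versus non-injured paw. Groups of n = 4–6 were compared with vehicle by two-sided Student/Dunnett test; mean ± SEM.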

In assay [4] the test system is Rattus norvegicus. Kind of assay: Protective activity against chronic constriction injury-induced rat neuropathic pain model at 30 mg/kg, ip. Also on record: dose 30 mg/kg. The assay is classed as functional, organism-based. In outline: as §1
The subject of assay [5] is Rattus norvegicus. Briefly: Antihyperalgesic effect in carrageenan-induced rat hyperalgesia model at 10 mg/kg, ip. Further details: dose 10 mg/kg. The class given is functional, organism-based. In outline:
as §1

Molecules are shown by their SMILES. The source made the active and inactive calls.

Molecule `CCCCOC(=O)NCCc1nc(-c2ccc(C(F)(F)F)cc2)c[nH]1` displayed an IC50 in assay [1] of 453 nM.
In the case of `CCCCCCOC(=O)NCCc1nc(-c2ccc(-c3ccccc3)cc2)c[nH]1`, the half-inhibitory concentration (IC50) was 15 nM in assay [1] and 670 nM in assay [2].
Taken in the same sequence, the figures for `CCCCOC(=O)NCCc1nc(-c2ccc(CC)cc2)c[nH]1` were 96 nM and 3220 nM.
`CCCCOC(=O)NCCc1nc(-c2ccc(C3CCCCC3)cc2)c[nH]1` had a concentration for half-maximal inhibition (IC50) in assay [1] of 7 nM.
On to `CC(C)(C)OC(=O)NCCCc1nc(-c2ccc(-c3ccccc3)cc2)c[nH]1`, for which, in assay [1], the IC50 was found to be 184 nM.
Still for that read-out and setting: for `CC(C)(C)OC(=O)NCCc1nc(-c2ccc(-c3ccccc3)cc2)c[nH]1` the value was 64 nM; for `CCCOC(=O)NCCc1nc(-c2ccc(-c3ccccc3)cc2)c[nH]1`, 86 nM.
With `CCCCOC(=O)NCCc1nc(-c2ccc(N3CCCC3)cc2)c[nH]1`, the half-inhibitory concentration (IC50) was determined as 14 nM in assay [1] and 1120 nM in assay [2].
`COC(=O)NCCc1nc(-c2ccc(-c3ccccc3)cc2)c[nH]1` showed an IC50 in assay [1] of 282 nM.
`O=C(NCCc1nc(-c2ccc(-c3ccccc3)cc2)c[nH]1)OCC1CCCCC1`: the IC50 in assay [1] worked out at 21 nM; in assay [2], 700 nM.
With `O=C(NCCc1nc(-c2ccc(-c3ccccc3)cc2)c[nH]1)OC1CCCCC1`, the figures for the half-maximal inhibitory concentration (IC50) in assay [1] and in assay [2] were 26 nM and 650 nM, respectively.
Consider `CCCCOC(=O)NCCc1nc(-c2ccc(Br)cc2)c[nH]1`, for which the half-maximal inhibitory concentration (IC50) is 210 nM in assay [1] and 900 nM in assay [2].
For `CC(C)COC(=O)NCCc1nc(-c2ccc(-c3ccccc3)cc2)c[nH]1` the same measures were 26 nM and 610 nM.
In assay [1], `CCOC(=O)NCCc1nc(-c2ccc(-c3ccccc3)cc2)c[nH]1` displayed a half-maximal inhibitory concentration (IC50) of 71 nM.
Still for that read-out and setting: for `CC(C)(C)COC(=O)NCCc1nc(-c2ccc(-c3ccccc3)cc2)c[nH]1` the value was 372 nM.
For `O=C(NCCc1nc(-c2ccc(-c3ccccc3)cc2)c[nH]1)OC1CCCC1`, the IC50 in assay [1] was found to be 52 nM; in assay [2] it was 870 nM.
Taken in the same sequence, the figures for `CCCCOC(=O)NCCc1nc(-c2ccc(CCC)cc2)c[nH]1` were 62 nM and 3990 nM.
For `CCCCOC(=O)NCCc1nc(-c2ccc(CC(C)C)cc2)c[nH]1` the same measures were 41 nM and 750 nM.
For the molecule `CCCCOC(=O)NCCc1nc(-c2ccc(-c3ccccc3)cc2)c[nH]1`, the outcome in assay [3], in assay [4] and in assay [5] was Active. In addition, the IC50 in assay [1] is 32 nM; in assay [2], 230 nM.
In the case of `CC(C)(C)OC(=O)NCc1nc(-c2ccc(-c3ccccc3)cc2)c[nH]1`, in assay [1], the concentration for half-maximal inhibition (IC50) is 144 nM.
Still for that read-out and setting: for `CCCCOC(=O)NCCc1nc(-c2ccc(F)cc2)c[nH]1` the value was 1000 nM.
